Experimental findings from ChEMBL document CHEMBL1123645, “Phenylephrine derivatives as leukotriene D4 antagonists” (J Med Chem, 1987) are described below.

The species named for test [1] is Cavia porcellus. Put plainly: Antagonist activity towards LTD4-induced contraction of isolated guinea pig. Type of test: functional. The gist of the method:
(§1)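 Guinea pig tracheal spirals stretched to near-optimal length and equilibrated 1.5 h, washed every 15 min. Indomethacin (5 μM) was present in all tissues. Cumulative LTD4 dose-response curves were recorded isometrically via force transducers. Paired proximal/distal strips from one animal got solvent control or drug. Values are negative log, mean ± SEM, and were compared by Student's t test.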

Test [2] is filed under the species Cavia porcellus. Nature of the test: relative potency antagonist on LTD4-induced contraction of isolated guinea pig trachea. Type of test: functional. An outline of the steps:
as §1

Test [3] relates to Cavia porcellus. Nature of the test: Relative inhibitory potency against LTD4 (leukotriene D4) induced bronchospasm when administered intraduodenally with respect to REV-5901 compound. It is filed as functional.
Test [4] has as its system Cavia porcellus. Put plainly: Relative inhibitory potency against ovalbumin induced bronchospasm when administered perorally with respect to LY-171,883 compound.
Test [5] deals with Cavia porcellus. Put plainly: Antagonist activity was determined by the ability to inhibit of LTD4 (leukotriene D4) induced bronchospasm when administered perorally with respect to REV-5901 compound. Type of test: functional. The settings on record: po. The gist of the method:
(§2)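 Guinea pig bronchoconstriction induced by LTD4 or by ovalbumin. Antagonist was dosed orally to awake animals 120 min before the agonist, which is 95 min before anesthetic. […] Single-dose lines give percent inhibition at the stated oral dose.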

Test [6] concerns Cavia porcellus. Nature of the test: Antagonist activity was determined by the ability to inhibit of ovalbumin induced bronchospasm when administered perorally with respect to REV-5901 compound. The settings on record: po. Type of test: functional. The gist of the method:
as §2

Test [7] relates to Cavia porcellus. Nature of the test: Antagonist activity was determined by the ability to inhibit of ovalbumin induced bronchospasm when administered intraduodenally with respect to REV-5901 compound. Type of test: functional. The settings on record: intraduodenal. An outline of the steps: (§3)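 Guinea pig bronchoconstriction induced by LTD4 or by ovalbumin. Antagonist was given intraduodenally 10 min before the agonist. […] Single-dose lines give percent inhibition at the stated id dose.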

For test [8], the system named is Cavia porcellus. Put plainly: Relative inhibitory potency against LTD4 (leukotriene D4) induced bronchospasm when administered perorally with respect to REV-5901 compound. Type of test: functional.
The test system of test [9] is Cavia porcellus. Nature of the test: Antagonist activity was determined by the ability to inhibit of LTD4 (leukotriene D4) induced bronchospasm when administered intraduodenally with respect to REV-5901 compound. Type of test: functional. The settings on record: intraduodenal. The gist of the method:
as §3

The subject of test [10] is Cavia porcellus. Put plainly: Antagonist activity was determined by the ability to inhibit of LTD4 (leukotriene D4) induced bronchospasm when administered perorally with respect to LY-171883 compound. It is filed as functional. The settings on record: po. The gist of the method:
as §2

Test [11] deals with Cavia porcellus. Put plainly: Relative inhibitory potency against LTD4 (leukotriene D4) induced bronchospasm when administered intraduodenally with respect to LY-171883 compound. It is filed as functional.
The subject of test [12] is Cavia porcellus. Put plainly: Antagonist activity was determined by the ability to inhibit of LTD4 (leukotriene D4) induced bronchospasm when administered intraduodenally with respect to LY-171883 compound. Type of test: functional. The settings on record: intraduodenal. An outline of the steps:
as §3

For test [13], the system named is Cavia porcellus. Nature of the test: Antagonist activity was determined by the ability to inhibit of ovalbumin induced bronchospasm when administered perorally with respect to LY-171883 compound. The settings on record: po. It is filed as functional. The gist of the method:
as §2

Test [14] concerns Cavia porcellus. Put plainly: Relative inhibitory potency against ovalbumin induced bronchospasm when administered intraduodenally with respect to LY-171883 compound. Type of test: functional.
In test [15] the test system is Cavia porcellus. Put plainly: Antagonist activity was determined by the ability to inhibit of ovalbumin induced bronchospasm when administered intraduodenally with respect to LY-171883 compound. It is filed as functional. The settings on record: intraduodenal. An outline of the steps:
as §3

The test system of test [16] is Cavia porcellus. Put plainly: Relative inhibitory potency against ovalbumin induced bronchospasm when administered perorally with respect to LY-171883 compound. Type of test: functional.
Test [17] deals with Cavia porcellus. Nature of the test: Relative inhibitory potency against LTD4 (leukotriene D4) induced bronchospasm when administered perorally with respect to LY-171883 compound. It is filed as functional.

The compound `CCCCCC(O)c1cccc(OCc2ccc3ccccc3n2)c1` (centres undefined) [REV-5901] returned a pkb in the test listed under Cavia porcellus [1] of 5.64. In addition, the Potency in the test listed under Cavia porcellus [2] worked out at 8; in the test on Cavia porcellus [3], 8.5; in the test with Cavia porcellus [4], 2.3; with Cavia porcellus [8], 1.6. Also, the 50% effective dose (ED50) is 52 mg/kg in the test with Cavia porcellus [5], 87 mg/kg in the test with Cavia porcellus [6], 47 mg/kg with Cavia porcellus [7] and 51 mg/kg in the test with Cavia porcellus [9].

Consider `CCCc1c(OCCCCc2nnn[nH]2)ccc(C(C)=O)c1O` [TOMELUKAST], for which the 50% effective dose (ED50) with Cavia porcellus [10] came out at 32 mg/kg; in the test on Cavia porcellus [12] it was 6 mg/kg; in the test with Cavia porcellus [13], 38 mg/kg; with Cavia porcellus [15] it was 19 mg/kg. Moreover, the Potency in the test with Cavia porcellus [11], in the test listed under Cavia porcellus [2], in the test on Cavia porcellus [14], in the test on Cavia porcellus [16] and in the test on Cavia porcellus [17] was 1 each time. The pkb in the test listed under Cavia porcellus [1] stood at 6.55.
